Results on 1 molecule are retold here after ChEMBL document CHEMBL4308845, “Allosteric Activation of Striatal-Enriched Protein Tyrosine Phosphatase (STEP, PTPN5) by a Fragment-like Molecule” (J Med Chem, 2019).

Assay [1] addresses T1, Tyrosine-protein phosphatase non-receptor type 5 (Mus musculus) (UniProt P54830).
T1 sequence (whole entry): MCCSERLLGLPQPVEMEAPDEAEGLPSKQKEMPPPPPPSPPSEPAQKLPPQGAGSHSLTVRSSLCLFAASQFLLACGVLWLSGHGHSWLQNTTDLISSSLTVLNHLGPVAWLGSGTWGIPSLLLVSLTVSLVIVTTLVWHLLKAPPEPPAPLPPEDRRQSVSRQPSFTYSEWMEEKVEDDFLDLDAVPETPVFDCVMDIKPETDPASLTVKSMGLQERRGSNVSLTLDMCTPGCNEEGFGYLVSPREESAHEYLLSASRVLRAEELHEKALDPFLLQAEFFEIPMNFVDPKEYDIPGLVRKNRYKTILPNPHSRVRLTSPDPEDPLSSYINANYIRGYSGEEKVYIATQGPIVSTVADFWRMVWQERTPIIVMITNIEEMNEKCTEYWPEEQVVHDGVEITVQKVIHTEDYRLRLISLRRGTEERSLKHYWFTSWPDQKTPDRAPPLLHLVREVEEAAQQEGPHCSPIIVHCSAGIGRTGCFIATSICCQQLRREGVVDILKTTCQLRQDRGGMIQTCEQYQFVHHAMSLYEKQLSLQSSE
Kind of assay: Activation of mouse STEP PTP domain (244 to 539 residues) expressed in Escherichia coli BL21(DE3) at 500 uM using biotin-pFyn peptide substrate after 60 mins by AlphaLISA assay. For orientation: Alpha assays give light when donor and acceptor beads are brought close together.

For assay [2], the target named is T2, Tyrosine-protein phosphatase non-receptor type 5 (Homo sapiens) (UniProt P54829).
T2 sequence (whole entry): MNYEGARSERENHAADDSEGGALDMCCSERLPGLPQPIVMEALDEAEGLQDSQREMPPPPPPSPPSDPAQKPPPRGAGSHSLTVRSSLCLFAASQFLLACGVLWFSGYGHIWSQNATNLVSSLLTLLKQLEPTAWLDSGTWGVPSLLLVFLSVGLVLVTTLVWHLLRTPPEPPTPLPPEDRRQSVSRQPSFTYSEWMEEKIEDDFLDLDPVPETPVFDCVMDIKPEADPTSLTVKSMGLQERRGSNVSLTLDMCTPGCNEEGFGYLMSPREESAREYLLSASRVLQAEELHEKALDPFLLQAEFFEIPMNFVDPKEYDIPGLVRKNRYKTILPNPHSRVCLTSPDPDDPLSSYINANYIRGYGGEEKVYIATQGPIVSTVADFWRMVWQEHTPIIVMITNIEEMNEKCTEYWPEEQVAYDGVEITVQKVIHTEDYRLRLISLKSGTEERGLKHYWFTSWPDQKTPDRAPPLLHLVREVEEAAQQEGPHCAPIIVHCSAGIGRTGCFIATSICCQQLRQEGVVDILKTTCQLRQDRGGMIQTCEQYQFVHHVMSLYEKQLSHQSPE
Description: Activation of human STEP PTP domain (281 to 563 residues) expressed in Escherichia coli BL21(DE3) assessed as ratio of Kcat to Km at 500 uM using pFyn peptide substrate after 60 mins by RapidFire MS/MS assay (reference value: 400 +/- 20 /M/s).

The target of assay [3] is T3, Tyrosine-protein phosphatase non-receptor type 2 (Homo sapiens) (UniProt P17706).
T3 sequence (whole entry): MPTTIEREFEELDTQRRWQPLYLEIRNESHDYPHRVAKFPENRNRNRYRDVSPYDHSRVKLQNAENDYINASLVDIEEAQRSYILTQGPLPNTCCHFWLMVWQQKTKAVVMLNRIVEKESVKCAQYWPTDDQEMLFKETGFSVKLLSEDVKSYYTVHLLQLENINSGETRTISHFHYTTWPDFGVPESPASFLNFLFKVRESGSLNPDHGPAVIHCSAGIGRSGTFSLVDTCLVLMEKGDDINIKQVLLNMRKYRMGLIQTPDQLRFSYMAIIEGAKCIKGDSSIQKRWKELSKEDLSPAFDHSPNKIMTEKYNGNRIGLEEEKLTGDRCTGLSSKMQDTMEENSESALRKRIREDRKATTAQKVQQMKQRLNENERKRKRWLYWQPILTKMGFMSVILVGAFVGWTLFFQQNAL
Description: Activation of human TCPTP (2 to 345 residues) at 500 uM using biotin-Ahx-EDT-pY-Y-RKG-amide as substrate measured after 2 hrs by AlphaLISA assay. In short, it runs like this:
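In-house TC-PTP (2−345) at 500 pM final, preincubated 10 min at 24 °C with compound (up to 500 μM), then EDT-pY-Y-RKG-amide substrate (1.4 μM final); 1.5 h at 24 °C, stopped with 200 μM orthovanadate. Competition AlphaScreen with biotin-Ahx-EDT-pY-Y-RKG-amide (2.5 nM) and antibody 4G10 (500 pM), 2 h at 24 °C. Quantified from on-plate standard curve.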

Assay [4] is filed under the species Homo sapiens. Kind of assay: Activation of human STEP46 (197 to 565 residues) expressed in Escherichia coli BL21(DE3) using biotin-pFyn peptide substrate after 60 mins by AlphaLISA assay. An outline of the steps: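 STEP46 (50 nM final) with biotinylated pFyn peptide (20 nM final) and compound in 1% DMSO, 60 min at room temperature in the dark. Detection by anti non-phospho Src/Tyr416 antibody in stop buffer containing 10 μM orthovanadate, plus protein A acceptor and streptavidin donor beads, 15 min each. % CTL computed against enzyme (100%) and no-enzyme (0%) controls.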

The species named for assay [5] is Homo sapiens. Kind of assay: Activation of human STEP46 (197 to 565 residues) expressed in Escherichia coli BL21(DE3) at 1000 uM preincubated for 10 mins followed by DiFMUP substrate addition and measured at 1 min time interval for 30 mins by fluorescence assay relative to control. An outline of the steps:
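STEP46 preincubated 10 min at room temperature with compound; reaction started with DiFMUP. Final: 100 nM STEP46, 1 μM DiFMUP, 50 mM HEPES, 0.02% Brij 35, 1 mM DTT, 5% DMSO. Fluorescence (ex 340/em 460 nm) every 1 min for 30 min at 37 °C; no-enzyme background subtracted. Linear slope expressed relative to enzyme without compound (100%).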

In assay [6] the target is T2, Tyrosine-protein phosphatase non-receptor type 5 (Homo sapiens). Description: Binding affinity to human 15N-labeled STEP PTP domain (281 to 563 residues) expressed in Escherichia coli OD2 assessed as induction of chemical perturbation at 500 uM by 1H,15N TROSY NMR spectral analysis. An outline of the steps:
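40 μM 15N-labelled STEP PTP domain in 20 mM Tris-d11, 100 mM NaCl, 1 mM TCEP, pH 7.4, 8% D2O, 1% DMSO-d6, 298 K. TROSY spectra used 192 transients and 64 indirect points. Binders were called by manual comparison with the protein-only reference spectrum.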

For assay [7], the species on record is Homo sapiens. Description: Activation of human STEP46 (197 to 565 residues) expressed in Escherichia coli BL21(DE3) using pFyn peptide substrate after 60 mins by RapidFire MS/MS assay relative to control. In short, it runs like this: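 Unlabeled Fyn peptide with STEP46 (50 nM final) and compound (500 μM final) in 50 mM HEPES, 0.02% Brij35, 1 mM DTT; 1 h at room temperature. Stopped with sodium orthovanadate (12 μM final), internal standard peptide added, dephosphorylation quantified by RapidFire MS/MS using MRM in positive mode.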

Calls of active or inactive are those of the source. The rule behind the calls is not given here.

Turning to `N=C(N)Nc1cc(C2CCNCC2)cc(C(F)(F)F)c1`, the outcome in assay [1] and in assay [6] was Active. Also, the Ratio in assay [2] stood at 650 M⁻¹ s⁻¹. The result in assay [3] was inactive. In addition, the Activity result was “Dose-dependent effect” in the assay listed under Homo sapiens [4], 48% in the assay filed under Homo sapiens [5] and 28% in the assay listed under Homo sapiens [7].
